Test system: Mus musculus
Experiment: Cognition enhancing activity in sc dosed mouse assessed as reversal of scopolamine-induced amnesia measured up to 24 hrs treated 20 mins before training session by passive-avoidance test
Format: functional
Conditions: read-out: MED
Procedure, shortened: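 Mouse passive-avoidance test (Jarvik and Kopp, slightly modified). Compounds in DMSO/saline (1:10), given s.c. 20 min before training, tested in a 1:10 dose-dilution sequence. Amnesia induced by scopolamine 1.5 mg/kg i.p. immediately after punishment. Mean of 8–16 mice per group; activity reported as minimal effective dose (MED, mg/kg).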

SMILES	minimal effective dose [mg/kg]
CCC(=O)N1CCN(C(=O)c2ccccc2)CC1c1ccccc1 (racemic)	0.1
CC(=O)N1CCN(S(=O)(=O)c2ccc(F)cc2)C(c2ccccc2)C1 (centres undefined)	10
CCC(=O)N1CCN(C(=O)c2ccccc2)CC1C (centres undefined)	> 10
CCC(=O)N1CCN(C(=O)c2ccccc2)C(C)C1 (centres undefined)	0.1
NC(=O)CN1CCCC1=O [PIRACETAM]	30
O=C1c2ccccc2C2CN(S(=O)(=O)c3ccc(F)cc3)CCN12 (centres undefined)	0.1
CCC(=O)N1CCNCC1	0.1
CCC(=O)N1CCN(C(=O)c2ccccc2)CC1Cc1ccccc1 (centres undefined)	1
CCC(=O)N1CCN(C(=O)c2ccccc2)C(Cc2ccccc2)C1 (centres undefined)	1
CC(=O)N1CCN(S(=O)(=O)c2ccc(F)cc2)C(C)C1 (centres undefined)	0.1
CC(=O)N1CCN(S(=O)(=O)c2ccc(F)cc2)CC1C (centres undefined)	1
CCC(=O)N1CCN(C(=O)c2ccccc2)C(c2ccccc2)C1 (centres undefined)	1
CC(=O)N1CCNC(c2ccccc2)C1 (centres undefined)	> 10
CCC(=O)N1CCN(C(=O)c2ccccc2)C[C@@H]1c1ccccc1	1
O=C(c1ccccc1)N1CCNCC1	0.1
CC(=O)N1CCN(S(=O)(=O)c2ccc(F)cc2)CC1c1ccccc1 (centres undefined)	> 10
O=C(c1ccccc1)N1CCNC(c2ccccc2)C1 (racemic)	> 10
CC(=O)N1CCN(S(=O)(=O)c2ccc(F)cc2)CC1	0.01
CCC(=O)N1CCN(C(=O)c2ccccc2)CC1 [SUNIFIRAM]	0.001
O=S(=O)(c1ccc(F)cc1)N1CCNC(c2ccccc2)C1 (centres undefined)	> 10
CCC(=O)N1CCNC(c2ccccc2)C1 (centres undefined)	> 10
CCC(=O)N1CCN(C(=O)c2ccccc2)C[C@H]1c1ccccc1	0.1
O=C1CCC2CN(S(=O)(=O)c3ccc(F)cc3)CCN12 (centres undefined) [UNIFIRAM]	0.001
CCC(=O)N1CCN2C(=O)c3ccccc3C2C1 (centres undefined)	> 10

From ChEMBL document CHEMBL3400141, “Substituted piperazines as nootropic agents: 2- or 3-phenyl derivatives structurally related to the cognition-enhancer DM235” (Bioorg Med Chem Lett, 2015)
